Among the data in ChEMBL document CHEMBL1141424, “Antitubercular dihydroagarofuranoid sesquiterpenes from the roots of Microtropis fokienensis” (2007) are MIC values, retold here.

The assay deals with Mycobacterium tuberculosis. Put plainly: Antitubercular activity against Mycobacterium tuberculosis 90-221387. The class given is functional. The gist of the method: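 Agar proportion method on Middlebrook 7H10 with OADC, clinical susceptible isolate 90-221387. Compound serially diluted into agar at 50-56 °C, final 100 to 0.8 µg/mL, in quadrant plates. Inoculum in 7H9 broth adjusted to McFarland no. 1, then 10-2 dilution, spotted on each quadrant. Incubated 35 °C, 10% CO2, 2 weeks. MIC read; ethambutol positive control; means of 3 or 4 replicates.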

SMILES strings stand for the structures. Converted amounts (≈) assume the structure as drawn.

As a reminder, the MIC is the lowest concentration found to suppress growth. The molecule `CC(=O)O[C@H]1[C@@H](OC(=O)c2ccccc2)C[C@@H](C)[C@]23OC(C)(C)[C@H](C[C@H](OC(=O)c4ccccc4)[C@]12C)[C@H]3OC(=O)c1ccccc1` [ORBICULIN G] had a minimal inhibitory concentration (MIC) of 14.6 µM (≈ 9.35 µg/mL).

`CC(=O)O[C@H]1[C@@H](O)C[C@@H](C)[C@]23OC(C)(C)[C@H](C[C@H](OC(=O)c4ccccc4)[C@]12COC(=O)c1ccccc1)[C@H]3OC(=O)c1ccccc1` gave an MIC of 19.5 µM (≈ 12.8 µg/mL).

`CC[C@H](CC[C@@H](C)[C@H]1CC[C@H]2[C@@H]3CC=C4CC(=O)CC[C@]4(C)[C@H]3CC[C@]12C)C(C)C` [BETA-SITOSTENONE] had an MIC of over 400 µM.

As to `O=C(O)c1ccc(O)cc1` [PARABEN], the MIC was determined as 362 µM (≈ 50 µg/mL).

Take `CC(=O)O[C@H]1C[C@@H](C)[C@]23OC(C)(C)[C@H](C[C@H](OC(=O)c4ccccc4)[C@]2(COC(=O)c2ccccc2)[C@H]1OC(C)=O)[C@H]3OC(C)=O` [MUTANGIN]: 51.8 µM (≈ 33 µg/mL) was the least that counted as inhibitory (MIC).

In turn, `CC(=O)O[C@H]1CC[C@@H](C)[C@@]23C[C@@H](C[C@H](OC(=O)c4ccccc4)[C@]12C)C(C)(C)O3` yielded an MIC of 26 µM (≈ 10.4 µg/mL).

Take `O=Cc1ccc(O)cc1` [4-HYDROXYBENZALDEHYDE]: the MIC was over 400 µM.

As to `COc1cc(C(=O)O)cc(OC)c1O` [SYRINGIC ACID], the MIC came out at 318 µM (≈ 63 µg/mL).

`CC(=O)O[C@H]1CC[C@@H](C)[C@]23OC(C)(C)[C@H](C[C@H](OC(=O)c4ccccc4)[C@]12COC(=O)c1ccccc1)[C@H]3OC(=O)c1ccccc1` registered an MIC of 78.1 µM (≈ 50 µg/mL).

Molecule `CC[C@@H](CO)NCCN[C@@H](CC)CO` [ETHAMBUTOL] gave an MIC of 30.6 µM (≈ 6.25 µg/mL).

`CC[C@H](CC[C@@H](C)[C@H]1CC[C@H]2[C@@H]3CC=C4C[C@@H](O)CC[C@]4(C)[C@H]3CC[C@]12C)C(C)C` [BETA-SITOSTEROL]: the MIC is over 400 µM.

For the molecule `COc1cc(C(=O)O)ccc1O` [VANILLIC ACID], 375 µM (≈ 63.1 µg/mL) was the least that counted as inhibitory (MIC).

`CC(=O)O[C@H]1C[C@@H](C)[C@]23OC(C)(C)[C@H](C[C@H](OC(=O)c4ccccc4)[C@]2(COC(=O)c2ccccc2)[C@H]1O)[C@H]3OC(=O)c1ccccc1`: the MIC came to 15.8 µM (≈ 10.4 µg/mL).

In the case of `O=Cc1cc(Cc2ccc(O)cc2)ccc1O` [FORKIENIN], the lowest concentration to inhibit growth (MIC) was 276 µM (≈ 63 µg/mL).

As for `CC(=O)O[C@H]1C[C@@H](C)[C@]23OC(C)(C)[C@H](C[C@H](OC(=O)c4ccccc4)[C@]2(COC(=O)c2ccccc2)[C@H]1OC(C)=O)[C@H]3OC(=O)c1ccccc1`, the minimal inhibitory concentration (MIC) is 96 µM (≈ 67.1 µg/mL).
